The list is not random: actives were taken first. Their share in the collection is about 6.7%.
Beta apoptosis – beta cell apoptosis inhibition; hit rate 0.8% among 300,000; protection from apoptosis, % (test concentration not listed); INS-1E cytokine-induced death, ATP luminescence, 48 h; percent of positive-control rescue, neutral wells zero;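 active means Every replicate reaches about 75%, or at least half do and their mean reaches it too, limit read from the data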;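 further: 0% = cytokine-treated negative control wells and 100% = positive control rescue; higher means more ATP so stronger rescue from cytokine killing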
T cruzi repl – blocks replication of Trypanosoma cruzi; T. cruzi beta-gal in NIH3T3, luminescence, 90 h; inhibition, % (no concentration beside the values); hit rate 1.4% among 300,000;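 active means mean inhibition across valid replicates above about 55%, limit read from the data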;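 further: signal also drops with host cell toxicity which is not excluded here; 0% = plate median of DMSO wells and 100% = zero luminescence signal; higher percent means less beta-gal luminescence so fewer parasites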
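System: NIH/3T3 fibroblasts plus reporter T. cruzi. Medium: DMEM plus 2% FBS. Probe or stimulus: 5000 reporter trypomastigotes per well. Compound: single 50 nL compound addition per well in DMSO. Incubation: co-culture of at least 90 h after 3 h attachment. Detection: GalScreen β-gal luminescence, detergent lysis, 60 min. Evaluation: parasite load inhibition, %.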
CSC inhib – cancer stem cell inhibition. cancer stem cell-like cells viability, luminescence. inhibition, % at 7.5 µM. hit rate 1.1% among 300,000. AID 2717; in the data active means inhibition above about 75%; tested in HMLE shEcad cells
PREPL inh – inhibits the human prolyl oligopeptidase-like enzyme | recombinant PREPL, fluorescence polarization activity-based probe | inhibition, % at 5.96 µM | hit rate 0.68% among 320,000; in the data active means inhibition above about 43%;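 further: 0% = enzyme with DMSO and 100% = wells lacking enzyme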
Target sequence (Q4J6C6 whole entry, looked up): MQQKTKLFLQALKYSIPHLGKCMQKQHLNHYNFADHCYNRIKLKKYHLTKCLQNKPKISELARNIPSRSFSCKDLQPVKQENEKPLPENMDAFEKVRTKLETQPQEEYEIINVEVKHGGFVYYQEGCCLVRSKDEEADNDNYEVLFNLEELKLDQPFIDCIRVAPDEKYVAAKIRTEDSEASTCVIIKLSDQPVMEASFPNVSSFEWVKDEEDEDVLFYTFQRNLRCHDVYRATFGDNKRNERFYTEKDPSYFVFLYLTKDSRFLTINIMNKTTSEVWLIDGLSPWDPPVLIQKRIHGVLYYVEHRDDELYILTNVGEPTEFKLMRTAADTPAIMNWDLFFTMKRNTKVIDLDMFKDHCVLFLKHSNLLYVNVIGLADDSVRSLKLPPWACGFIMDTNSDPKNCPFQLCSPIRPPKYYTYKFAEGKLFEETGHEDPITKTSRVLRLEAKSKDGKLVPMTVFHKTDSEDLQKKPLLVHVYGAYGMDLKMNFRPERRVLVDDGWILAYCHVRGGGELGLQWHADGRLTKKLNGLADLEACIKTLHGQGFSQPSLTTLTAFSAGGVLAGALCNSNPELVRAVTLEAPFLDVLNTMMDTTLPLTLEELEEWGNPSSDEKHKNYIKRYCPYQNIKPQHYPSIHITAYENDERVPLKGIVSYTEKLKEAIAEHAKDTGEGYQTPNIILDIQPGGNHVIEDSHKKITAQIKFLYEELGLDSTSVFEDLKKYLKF
GRIN3A LBD mod – NR3A (human) ligand-binding domain modulation; AID 1259313; NR3A LBD differential scanning fluorimetry, Tm shift; 0% = protein alone, 100% = glycine-bound protein; hit rate 2.5% among 340,000; Tm shift relative to glycine control, % at 25 µM;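 active means melting temperature shift of at least 10% of the positive control shift, at one fixed dose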
CHOP inhibitor – CHOP inhibition in unfolded protein response; CHO-K1 CHOP-promoter luciferase, tunicamycin-induced, 15-18 h; inhibition, % at 10 µM; hit rate 3.8% among 220,000; AID 2732;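 active means compounds that reduced the stress-induced luciferase reporter signal by more than about 70% of percent inhibition, limit read from the data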;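 further: 0% = tunicamycin plus vehicle and 100% = wells without tunicamycin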
The depositor's hits bear a star; ? = inconclusive; nt = not tested or not shown.

SMILES	Beta apoptosis	T cruzi repl	CSC inhib	PREPL inh	GRIN3A LBD mod	CHOP inhibitor
CCOc1ccc(NC(=S)NC(=O)c2c(Cl)c(C)nn2C)c([N+](=O)[O-])c1	4	6	0	-5	2	73*
O=C(Cc1cccc2ccccc12)Nc1ccc(-c2cc3ccccc3oc2=O)cc1	-3	35	5	-18	1	81*
Cc1c(C=O)c2ccccn2c1C(=O)c1ccccc1	-2	36	-12	-4	-1	72*
O=C1/C(=C/c2ccncc2)Cc2ccccc21	-9	-1	-7	-7	-2	nt
O=C(NCCN1CCOCC1)c1cccc(NS(=O)(=O)c2ccc(Br)cc2)c1	-3	-1	-2	-27	6	nt
CCCc1c(C(=O)N/N=C/c2cccc3ccccc23)nnn1-c1nonc1N	9	3	10	16	40*	nt
COc1ccc(N2CCN(C(=O)COC(=O)[C@@H](NC(=O)OCc3ccccc3)C(C)C)CC2)cc1	nt	nt	nt	nt	0	nt
CCOc1ccc(C(C)C)cc1S(=O)(=O)Nc1ccc(Cl)cn1	-2	nt	-6	5	12*	50
O=C1CC(c2ccco2)CC(O)=C1C=Nc1cc(Cl)cc(Cl)c1 (centres undefined)	-31	-13	13	4	0	84*
CC(=O)N[C@@H](Cc1c[nH]c2ccccc12)C(=O)OCC(=O)Nc1ccc2c(c1)OCO2	nt	nt	nt	nt	12*	nt
O=C(NC1CCN(C(=O)Nc2ccccc2Cl)CC1)c1cccc(F)c1	3	17	6	14	-2	nt
C/C(=N/NC(=O)c1ccccn1)c1ccncc1	0	-7	14	22	-1	nt
CCOC(=O)c1ccc(NC(=O)CN(C)S(=O)(=O)c2ccc(Br)s2)cc1	-2	15	-1	4	-1	77*
COC(=O)c1ccc(-n2c(CCC(=O)O)ccc2-c2ccccc2)cc1	nt	-10	-1	-5	-2	nt
Cc1ccc(-c2ccc([C@H]3[C@H]4C=CC[C@@H](C)[C@@H]4C(=O)N3Cc3ccccc3)c(F)c2)cc1	7	23	41	-1	13*	7
Oc1ccc2c(c1)c1c3n2CCNC3CCC1 (centres undefined)	-1	13	-6	-5	2	nt
N#CC(=C(O)CN1CCN(c2ccccc2F)CC1)c1nc(-c2ccc(Cl)cc2)cs1	nt	nt	nt	nt	90*	nt
O=C(Nc1ncccc1Cl)C(Sc1ccccc1)c1ccccc1 (centres undefined)	-1	0	2	-5	0	75*
C/C=C(\C)CN1CCC(n2nccc2NC(=O)c2ccc3c(c2)OCO3)CC1	6	36	3	6	0	nt
CC(C)(C)c1ccc(-c2cc(N)n[nH]2)cc1	-6	14	-2	-13	7	91*
CC1CCCN(S(=O)(=O)c2ccc(S(=O)(=O)N3CCCN(Cc4ccccc4)C3)cc2)C1 (centres undefined)	nt	?	nt	nt	-2	nt
O=C(Nc1ccc(Nc2ccccc2)cc1)c1ccc(Cl)cc1[N+](=O)[O-]	nt	nt	49	15	12*	nt
CCN1CCN(CCCNC(=O)c2ccc(NC(=O)C3=C(C)OCCS3)cc2)CC1	-4	-27	-4	-3	2	nt
CC(=O)Nc1nc(C)c(-c2csc(Nc3cccc(C(C)=O)c3)n2)s1	0	-11	-7	16	-22	nt
c1cnc2nc3c4ccccc4c4ccccc4c3nc2c1	nt	nt	nt	nt	1	nt
SMILES	Beta apoptosis	T cruzi repl	CSC inhib	PREPL inh	GRIN3A LBD mod	CHOP inhibitor
CS(=O)(=O)N(CC(=O)N1CCOCC1)c1ccccc1Br	3	-13	-11	nt	0	nt
CCOc1ccc(S(=O)(=O)N2CCC(C(=O)NCCN3CCOCC3)CC2)cc1C	nt	-6	-5	-8	1	nt
COc1ccc(CN(C)C(=O)c2cccc(Oc3ccccc3)c2)c(OC)c1OC	2	13	6	4	0	nt
O=C(c1ccc(Cl)cc1)N1CCN(c2ccnc3cc(Cl)ccc23)CC1	nt	69*	nt	nt	5	68
COc1ccc([N+](=O)[O-])cc1/C=N/Nc1nc(N2CCCCC2)nc(N2CCCCC2)n1	8	27	4	7	29*	-13
O=C(CSc1n[nH]c(-c2ccco2)n1)Nc1ccccc1Cl	-4	0	-12	-5	1	nt
O=C(O)c1cccc(N/N=C(\N=Nc2ccccc2)c2ccccc2)c1	-1	8	88*	-11	-12	nt
Cc1cc(C(=O)Nc2ccc(S(=O)(=O)Nc3onc(C)c3C)cc2)c(C)o1	-4	-6	-7	7	-1	8
CSc1nccc(N2CCN(c3ccc(F)cc3)CC2)n1	8	-23	-8	14	-1	18
CC(C)NC(=S)N/N=C/c1cc(Br)ccc1O	?	-21	23	7	-2	77*
O=C1SC(SCc2ccccc2Cl)=N/C1=C\c1ccc(C(=O)O)cc1	nt	-32	-6	-8	1	82*
Cc1ccc(NC(=S)NNC(=S)Nc2cccc(C(F)(F)F)c2)cc1	14	44	48	21	34*	61
COC(=O)c1ccc(Cn2nc(C(F)(F)F)cc2C)cc1	4	-18	-9	-1	17*	10
Cc1sc2nc(SCC(=O)c3cccs3)n(Cc3ccco3)c(=O)c2c1C	2	42	nt	6	11*	-10
CC(=Nc1ccc(Br)cc1)c1sc2ccccc2c1O	3	60*	28	20	1	-17
COc1ccc(-n2c(SCC(=O)C(C)(C)C)nc3c(sc(=S)n3-c3ccccc3)c2=O)c(OC)c1	13	60*	4	20	1	nt
Nc1c(C(=O)Nc2ccc3c(c2)OCCO3)nnn1Cc1cccc(Cl)c1	27	-12	70	23	nt	nt
O=C(c1ccc(Cl)cc1)N1CCC(O)(CSc2ccc(Cl)cc2)CC1	1	6	-2	-8	-17	72*
COc1ccc(C(CNC(=O)c2ccccc2SC)N(C)C)cc1 (centres undefined)	-1	25	nt	9	0	9
CN(C)CCNc1nc2sc3c(c2c(=O)n1-c1ccccc1)CCCCC3	-9	40	75*	23	-1	21

Bioassay records from PubChem.
